Shown are actives, neighbours in structure and some others; about 2% of the full set was active somewhere.
VIM-2 inh – blocks Pseudomonas aeruginosa VIM-2 metallo-beta-lactamase. purified VIM-2, nitrocefin hydrolysis, epi-absorbance fluorescence. inhibition, % at 5.6 µM. hit rate 0.89% among 290,000. AID 1527;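 active = inhibition above the mean of all tested compounds plus 3 SD, cutoff set per screening run, cut at about 7.5% in these data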;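 note: red hydrolysis product quenches plate fluorescence so inhibitors raise well fluorescence; 0% = enzyme with DMSO and 100% = DMSO without enzyme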
PvdQ inh – blocks Pseudomonas aeruginosa PvdQ acylase activity; purified PvdQ acylase, fluorescence plate reader; hit rate 0.063% among 340,000; inhibition, % at 10 µM; in the data active = inhibition above about 30%, passing the limit was not always enough;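 note: 0% = vehicle neutral wells and 100% = reference inhibitor wells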
PLC-beta3 inh – PLC-beta3 (human) inhibition, primary screen. Q01970. Purified PLC-beta3, fluorogenic substrate, fluorescence. inhibition, % at 12.2 µM. hit rate 0.18% among 370,000. AID 720704;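 note: 0% = median of compound wells on plate and 100% = full blocker control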
PLC-gamma1 inh – inhibitors of human phospholipase C gamma1 | P19174 | purified PLC-gamma1, fluorogenic substrate, fluorescence | inhibition, % at 12.2 µM | hit rate 0.84% among 370,000 | AID 720700; in the data active = inhibition above about 9.5%
IMP-1 inh – blocks Pseudomonas aeruginosa IMP-1 metallo-beta-lactamase. purified IMP-1, nitrocefin hydrolysis, epi-absorbance fluorescence. inhibition, % at 5.6 µM. hit rate 0.45% among 290,000;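 active = inhibition above the mean plus 3 SD of all compounds in the same screening run, cut at about 4.5% in these data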;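 note: 0% = IMP-1 with DMSO and 100% = DMSO wells lacking enzyme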
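system = purified recombinant IMP-1 beta-lactamase | amount = 0.2 nM IMP-1, as dispensed | medium = HEPES buffer pH 7.1 with ZnSO4 and Brij 35 | times = 25 °C, 15 min preincubation, 25 min reaction | detection = plate fluorescence quenching by hydrolysis product, ex 480/em 530 nm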
PLCgamma1 ctr – counter-screen for PLC-beta3 inhibitors: inhibitors of human PLC-gamma1; shares compounds with PLC-gamma1 inh; purified PLC-gamma1, fluorogenic substrate, fluorescence; inhibition, % at 12.3 µM; hit rate 3.1% among 3,300; AID 743258; in the data active = inhibition above about 9.5%
PLCb3 confirm – human PLC-beta3 inhibition, confirmation. shares compounds with PLC-gamma1 inh. inhibition, % at 12.3 µM. purified PLC-beta3, fluorogenic substrate fluorescence. hit rate 1% among 3,300
Active calls of the source: *; x = not tested or not shown. Cut-off read from the data, not from the text of the source, unless noted: active = inhibition above about 11%; inactive = the rest.

SMILES	VIM-2 inh	PvdQ inh	PLC-beta3 inh	PLC-gamma1 inh	IMP-1 inh	PLCgamma1 ctr	PLCb3 confirm
NC(=O)NC(=O)COC(=O)CCSc1ccccc1	-2	-11	11*	8	-2	-9	-4
O=C(COc1ccc2c3c(c(=O)oc2c1)CCCC3)N[C@@H](Cc1ccccc1)C(=O)O	0	9	-51	-39	-2	x	x
CCCc1cc(=O)oc2cc(OC(C)C(=O)NCCCn3ccnc3)ccc12 (stereo unspecified)	4	-15	-6	-4	-1	x	x
CN1CCN(S(=O)(=O)c2cccc(C(=O)Oc3cccc(Br)c3)c2)CC1	x	-11	-5	0	x	x	x
CC(C)=NOc1nc(N(C)C)nc(N2CCOCC2)n1	-3	x	11*	11*	-3	-2	0
Cc1ccc(-n2nnnc2-c2cnc(-c3cccnc3)nc2C(F)(F)F)cc1	-4	0	10	10*	-1	-3	-6
COC(=O)[C@H]1C[C@@]2(Oc3ccc(Br)cc3)c3ccccc3N(C(=O)OC(C)(C)C)[C@H]2N1C(=O)OC(C)(C)C	x	x	7	-1	x	x	x
COc1ccc(CNCCS(=O)(=O)NCc2ccc(OC)cc2)cc1	x	-11	3	13*	x	-8	-2
CCC(C)N1CC23C=CC(O2)C(C(=O)OCc2ccccc2)C3C1=O (stereo unspecified)	0	-4	14*	4	-1	-4	-1
Cc1c(-c2cc[n+]([O-])cc2)oc2ccc(Br)cc2c1=O	3	x	-9	-3	-3	x	x
CSC1=NSC2=NC(=O)/C(=C\c3coc4ccccc4c3=O)C(=N)N12	-2	7	-374	-295	-1	x	x
Cc1ccc(NC(=O)C(=O)NCCN2CCN(S(C)(=O)=O)CC2)cc1	0	-2	1	-1	-2	x	x
O=C(O)/C=C/C(=O)NCc1ccccc1	-3	-15	6	10*	-1	-6	-3
CCOC(=O)c1c(S(=O)(=O)N(C)C2CCCCC2)c(C)n(C)c1C	-1	-15	1	9.9*	-3	-4	0
O=C(C1CCN(c2ncnc3c2sc2cccc(F)c23)CC1)N1CCN(Cc2ccccc2)CC1	x	x	-36	-21	x	x	x
CCCCN1CCN(C(=O)c2ccc(CNC(=O)c3cccc(Br)c3)cc2)CC1	x	x	6	3	x	x	x
CCCCc1ccc2nc(NC(=O)c3cccs3)sc2c1	x	x	-105	-68	x	x	x
Cc1cc(C)c(CN2CCN(C(=O)Cn3cc(C)c(=O)[nH]c3=O)CC2)c(C)c1	x	x	3	0	x	x	x
COc1ccc(CNC(=O)O[C@H]2CC[C@@]34CCCN3C(=O)CCC[C@H]4[C@H]2C)cc1	x	x	6	4	x	x	x
O=C(NCc1ccco1)c1ccc(CNc2c(N3CCCCC3)c(=O)c2=O)cc1	-5	-11	11*	5	-2	1	2
CC1=NN(Cc2ccccc2)C(=O)C1	-2	-5	7	13*	-3	-5	-3
Cc1cc(SCc2ccccc2)nc(=O)[nH]1	-1	-5	-2	2	-1	x	x
COc1cc(/C=N/NC(=O)c2cc[n+]([O-])cc2)ccc1O	-2	-10	10	17*	-6	3	2
Cc1ccc(NP(=O)(c2ccc(N(C)C)cc2NC(=O)c2cccs2)N2CCOCC2)cc1 (stereo unspecified)	-4	6	14*	6	-4	-25	-26
Cc1cccc(CN2CCN(CC(=O)NCc3ccc(F)cc3)C2=O)c1	1	-4	8	11*	-5	-6	-6
SMILES	VIM-2 inh	PvdQ inh	PLC-beta3 inh	PLC-gamma1 inh	IMP-1 inh	PLCgamma1 ctr	PLCb3 confirm
Clc1cc(Cl)cc(CNC2CCC23CCCCC3)c1 (stereo unspecified)	x	x	3	-1	x	x	x
CC(C)CNC(=O)OCc1cn(Cc2cc(F)cc(F)c2)nn1	x	x	1	2	x	x	x
Cc1ccc2nc(NC(=O)C3CCN(S(=O)(=O)c4cnc[nH]4)CC3)sc2c1	-6	6	6	9.6*	-1	-9	0
CC1Cc2ccccc2N1C(=O)Cn1cc([N+](=O)[O-])cn1 (stereo unspecified)	-1	-10	13*	4	-2	8	2
COC(=O)CSc1nnc2n(-c3ccc(OC)cc3)c(=O)c3c4c(sc3n12)CCCCC4	-2	-3	1	10*	-2	-3	-1
CCCCOc1cccc(C(=O)Nc2ccc(NC(=O)c3cccs3)cc2)c1	-1	-6	6	9.6*	-2	-119	-118
COc1ccc(C2C(C(=O)NCCCN3CCOCC3)c3ccccc3C(=O)N2c2ccc(OC)cc2)cc1 (stereo unspecified)	0	-2	11*	5	0	-3	-6
CC(C)(C)OC(=O)C[C@@H]1C/C=C\C[C@H](CC(=O)N(CCO)Cc2ccccc2)C(=O)NCCOC1=O	x	-4	17*	6	x	-9	-6
COc1ccc(S(=O)(=O)NCCCN2CCOCC2)cc1F	-2	-1	0	9.5*	-1	8	1
C#CCN1C(=O)[C@]2(NCCc3c2[nH]c2ccc(OC)cc32)c2ccccc21	x	x	-1	-2	x	x	x
O=C(CSc1nnc(-c2ccc(Cl)cc2Cl)n1C1CCCCC1)N1CCCC1	-3	-3	1	11*	-5	1	2
COC(=O)C1=C(C)NC(=O)NC1c1ccccc1Cl (stereo unspecified)	0	-1	6	11*	1	-7	-1
Cc1ccc(NC(=O)C2CCN(c3nnc(-n4cccc4)s3)CC2)c(C)c1	x	x	1	3	x	x	x
O=C(CCS(=O)(=O)c1ccc(Br)cc1)NCCc1ccccc1	0	-8	-2	0	2	x	x
COc1ccc(CNCC(O)(c2ccccc2)c2ccccc2)cc1	-3	-5	-1	19*	-2	-4	-1
O=C(Nc1ccccc1)c1ccc(S(=O)(=O)NCc2ccco2)cc1	-1	-3	7	13*	-1	8	1
O=[N+]([O-])c1ccc(C(=S)N2CCN(Cc3ccccc3)CC2)cc1	-4	-19	3	10*	-3	0	2
N#CCCSCc1ccc(OCC(=O)O)cc1	-3	-6	10	9.9*	-3	-3	0
O=C(c1ccccc1Cl)N1CCC(Oc2cccnc2)CC1	x	x	-2	0	x	x	x
c1ccc2[nH]c(NCCCN3CCOCC3)nc2c1	-1	-4	3	1	-4	x	x
Cc1ccc(C(=O)Nc2cccc3ccccc23)cc1	-3	6	-10	0	-3	x	x
CN(Cc1cn(Cc2ccccc2)nn1)S(=O)(=O)c1ccc(F)cc1Br	x	x	-1	-1	x	x	x
